# How the values were obtained:
# Type in all cases: functional
# [1] = molecular target: Human immunodeficiency virus type 1 reverse transcriptase (Human immunodeficiency virus 1) (UniProt Q72547); assay: Compound ability to inhibit the production of HIV reverse transcriptase (RT) in culture supernatant of CEM-CL13 on at 7 days at a concentration 1 uM
# In short: (§1)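 CEM-C113 cells in RPMI 1640 with 5% heat-inactivated FCS and polybrene (2 µg/mL) were plated at 1×10^5 cells/mL with compound in PBS, in triplicate, and infected with HIV-1 LAV-Bru. From day 7, every 3–4 days, fresh medium with or without drug was added and 50 µL supernatant was taken for RT microassay. The RT microassay used poly(rA)-oligo(dT) and (methyl-³H)dTTP for 1 h at 37 °C, with TCA precipitation, read as cpm/50 µL.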
# [2] = molecular target: Human immunodeficiency virus type 1 reverse transcriptase (Human immunodeficiency virus 1) (UniProt Q72547); assay: Percent inhibition measured as the production of HIV reverse transcriptase (RT) in culture supernatant of monocytic U937 on at 14 days at a concentration 0.2 uM
# In short: (§2)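 U937 cells in RPMI 1640 with 5% heat-inactivated FCS, penicillin, streptomycin and polybrene (2 μg/mL), 37 °C, 5% CO2. Infected with HIV-1 LAV-Bru; compounds diluted in PBS. 50 μL supernatant aliquots were assayed for RT: 1 h, 37 °C, pH 7.8, Mg2+, poly(rA)-oligo(dT), [3H]dTTP, TCA-pyrophosphate stop, filter counting. % inhibition = 100 − 100 × (treated cpm / virus-control cpm).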
# CCRF-CEM = assay: Concentration required to reduce the viability of uninfected cells (CEM-CL13) by 50% on day 7.; conditions: Homo sapiens, 168 h, read-out: CD50 (the source's name)
# In short: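 CEM-C113 cells (1×10^5 cells/mL) were infected with HIV-1 LAV-Bru or mock-infected, with compound dilutions in triplicate, for at least 7 days. Medium with or without drug was renewed every 3–4 days for longer runs. MTT absorbance was read at 540 nm. CD50 = 50% reduction of mock-infected absorbance; ED50 = dose giving 50% protection from CPE. Values are averages of at least two experiments.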
# [3] = molecular target: Human immunodeficiency virus type 1 reverse transcriptase (Human immunodeficiency virus 1) (UniProt Q72547); assay: Percent inhibition measured as the production of HIV reverse transcriptase (RT) in culture supernatant of monocytic U937 on at 7 days at a concentration 5 uM; in short: as §2
# [4] = molecular target: Human immunodeficiency virus type 1 reverse transcriptase (Human immunodeficiency virus 1) (UniProt Q72547); assay: Percent inhibition measured as the production of HIV reverse transcriptase (RT) in culture supernatant of monocytic U937 on at 7 days at a concentration 0.2 uM; in short: as §2
# [5] = molecular target: Human immunodeficiency virus type 1 reverse transcriptase (Human immunodeficiency virus 1) (UniProt Q72547); assay: Compound ability to inhibit the production of HIV reverse transcriptase (RT) in culture supernatant of CEM-CL13 on at 22 days at a concentration 1 uM; in short: as §1
# [6] = molecular target: Human immunodeficiency virus type 1 reverse transcriptase (Human immunodeficiency virus 1) (UniProt Q72547); assay: Compound ability to inhibit the production of HIV reverse transcriptase (RT) in culture supernatant of CEM-CL13 on at 7 days at a concentration 5 uM; in short: as §1
# [7] = molecular target: Human immunodeficiency virus type 1 reverse transcriptase (Human immunodeficiency virus 1) (UniProt Q72547); assay: Compound ability to inhibit the production of HIV reverse transcriptase (RT) in culture supernatant of CEM-CL13 on at 15 days at a concentration 0.2 uM; in short: as §1
# [8] = molecular target: Human immunodeficiency virus type 1 reverse transcriptase (Human immunodeficiency virus 1) (UniProt Q72547); assay: Compound ability to inhibit the production of HIV reverse transcriptase (RT) in preinfected PBL (peripheral blood lymphocytes) at 7 days at a concentration 5 uM
# In short: (§3)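 PBL were infected with HIV-1 for 1 h at 37 °C, washed twice, and resuspended in complete medium with 10% interleukin-2 and anti-human α-interferon (1000 units/mL). Cells were plated at 1×10^6 cells/well with or without compound. At each time point, 50 µL supernatant was taken for RT assay ([³H]dTTP incorporation, cpm).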
# [9] = molecular target: Human immunodeficiency virus type 1 reverse transcriptase (Human immunodeficiency virus 1) (UniProt Q72547); assay: Compounds were evaluated for anti-RT activity by MTT dose and % cell / viability was reported at 9 days of culture
# In short: (§4)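 HIV-1 was preincubated with compound at 25 µM for 60 min at 37 °C, pelleted, and added to CEM-C113 cells (1×10^5 cells/mL) for 60 min at 37 °C. Medium was then replaced without compound. At days 7 and 9, viability was read by MTT assay on 100 µL of cell suspension.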
# [10] = molecular target: Human immunodeficiency virus type 1 reverse transcriptase (Human immunodeficiency virus 1) (UniProt Q72547); assay: Compound ability to inhibit the production of HIV reverse transcriptase (RT) in culture supernatant of CEM-CL13 on at 26 days at a concentration 5 uM; in short: as §1
# [11] = molecular target: Human immunodeficiency virus type 1 reverse transcriptase (Human immunodeficiency virus 1) (UniProt Q72547); assay: Compound ability to inhibit the production of HIV reverse transcriptase (RT) in culture supernatant of monocytic U937 on at 7 days at a concentration 1 uM
# In short: (§5)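 HIV-1-infected monocytic U937 cultures were kept up to 14 days with compound. Supernatant RT activity was measured as for CEM-C113, as [³H] cpm/50 µL. % inhibition = 100 − 100 × (cpm of treated samples / cpm of control virus).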
# [12] = molecular target: Human immunodeficiency virus type 1 reverse transcriptase (Human immunodeficiency virus 1) (UniProt Q72547); assay: Compound ability to inhibit the production of HIV reverse transcriptase (RT) in culture supernatant of monocytic U937 on at 7 days at a concentration 0.2 uM
# In short: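 HIV-1 LAV-Bru-infected U937 cultures run in complete RPMI 1640 (5% FCS, polybrene 2 µg/mL) at 37 °C with compound in triplicate. Culture supernatant (50 µL) sampled from day 7 for RT microassay: poly(rA)-oligo(dT), (methyl-3H)dTTP, Mg2+, pH 7.8, 1 h at 37 °C, TCA precipitation onto filters. Read as cpm/50 µL; % inhibition = 100 − 100 × treated/virus-control cpm.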
# [13] = molecular target: Human immunodeficiency virus type 1 reverse transcriptase (Human immunodeficiency virus 1) (UniProt Q72547); assay: Compounds were evaluated for anti-RT activity by MTT dose and %protection was reported at 9 days of culture; in short: as §4
# [14] = molecular target: Human immunodeficiency virus type 1 reverse transcriptase (Human immunodeficiency virus 1) (UniProt Q72547); assay: Compounds were evaluated for anti-RT activity at 9 days of culture
# In short: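 HIV-1 (12 500 CCID50) was preincubated with compound at 25 µM final for 60 min at 37 °C, pelleted by ultracentrifugation and resuspended. RT was measured at once with poly(rA)-oligo(dT) and ³H-dTTP (1 h, 37 °C, cpm). Treated virus was then put on CEM-C113 cells for 60 min and replaced with compound-free medium. Supernatant RT was read at days 7 and 9.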
# [15] = molecular target: Human immunodeficiency virus type 1 reverse transcriptase (Human immunodeficiency virus 1) (UniProt Q72547); assay: Percent inhibition measured as the production of HIV reverse transcriptase (RT) in culture supernatant of monocytic U937 on at 14 days at a concentration 1 uM; in short: as §2
# [16] = molecular target: Human immunodeficiency virus type 1 reverse transcriptase (Human immunodeficiency virus 1) (UniProt Q72547); assay: Compound ability to inhibit the production of HIV reverse transcriptase (RT) in culture supernatant of monocytic U937 on at 14 days at a concentration 5 uM; in short: as §5
# [17] = molecular target: Human immunodeficiency virus type 1 reverse transcriptase (Human immunodeficiency virus 1) (UniProt Q72547); assay: Compound ability to inhibit the production of HIV reverse transcriptase (RT) in culture supernatant of monocytic U937 on at 11 days at a concentration 0.2 uM; in short: as §5
# [18] = molecular target: Human immunodeficiency virus type 1 reverse transcriptase (Human immunodeficiency virus 1) (UniProt Q72547); assay: Compound ability to inhibit the production of HIV reverse transcriptase (RT) in culture supernatant of CEM-CL13 on at 22 days at a concentration 5 uM; in short: as §1
# [19] = molecular target: Human immunodeficiency virus type 1 reverse transcriptase (Human immunodeficiency virus 1) (UniProt Q72547); assay: Compound ability to inhibit the production of HIV reverse transcriptase (RT) in culture supernatant of CEM-CL13 on at 15 days at a concentration 5 uM; in short: as §1
# [20] = molecular target: Human immunodeficiency virus type 1 reverse transcriptase (Human immunodeficiency virus 1) (UniProt Q72547); assay: Compound ability to inhibit the production of HIV reverse transcriptase (RT) in preinfected PBL (peripheral blood lymphocytes) at 10 days at a concentration 1 uM; in short: as §3
# [21] = molecular target: Human immunodeficiency virus type 1 reverse transcriptase (Human immunodeficiency virus 1) (UniProt Q72547); assay: Compound ability to inhibit the production of HIV reverse transcriptase (RT) in culture supernatant of CEM-CL13 on at 22 days at a concentration 0.2 uM; in short: as §1
SMILES,Activity (c.p.m. 50ul-1) [1],inhibition [2] [%],CC50 (CCRF-CEM) [µM],inhibition [3] [%],inhibition [4] [%],Activity (c.p.m. 50ul-1) [5],Activity (c.p.m. 50ul-1) [6],Activity (c.p.m. 50ul-1) [7],Activity (c.p.m. 50ul-1) [8],Cell viability [9] [%],Activity (c.p.m. 50ul-1) [10],Activity (c.p.m. 50ul-1) [11],Activity (c.p.m. 50ul-1) [12],Protection [13] [%],Activity (c.p.m. 50ul-1) [14],inhibition [15] [%],Activity (c.p.m. 50ul-1) [16],Activity (c.p.m. 50ul-1) [17],Activity (c.p.m. 50ul-1) [20],Activity (c.p.m. 50ul-1) [21],further results
Cc1cn([C@H]2C[C@H](N=[N+]=[N-])[C@@H](CO)O2)c(=O)[nH]c1=O [ZIDOVUDINE],100,0,26,86,91,1700,900,1100,965,79,1300,36000,23000,76,7500,0,33000,152000,757,6400,Activity (c.p.m. 50ul-1) [18]: 500; Activity (c.p.m. 50ul-1) [19]: 500
CCCCCCCCCCCCCCCCOP(=O)(OC[C@H]1OC(O)[C@H](O)[C@@H](O)[C@@H]1O)OC[C@H]1OC(n2cc(C)c(=O)[nH]c2=O)C[C@@H]1N=[N+]=[N-] (some centres not stated),2600,14,11,,0,33000,,1600,8210,62,,66000,237000,52,13000,79,,178000,26300,45000,
Cc1cn([C@H]2C[C@H](N=[N+]=[N-])[C@@H](COP(=O)(O)OC[C@H]3OC(O)[C@@H](O)[C@@H](O)[C@@H]3O)O2)c(=O)[nH]c1=O (some centres not stated),,,27,46,,,1500,1700,967,36,103000,425000,,22,34000,0,24000,,3130,27000,Activity (c.p.m. 50ul-1) [18]: 12000; Activity (c.p.m. 50ul-1) [19]: 1300
CCCCCCCCCCCCCCCCOP(=O)(OC[C@H]1OC(O)[C@@H](O)[C@@H](O)[C@@H]1O)OC[C@H]1OC(n2cc(C)c(=O)[nH]c2=O)C[C@@H]1N=[N+]=[N-] (some centres not stated),2000,0,2.6,,0,3900,,1700,3140,32,,122000,251000,18,10000,0,,227000,71500,24000,
Cc1cn([C@H]2C[C@H](N=[N+]=[N-])[C@@H](COP(=O)(O)OCCO[C@H]3O[C@H](CO)[C@@H](O)[C@H](O)[C@@H]3O)O2)c(=O)[nH]c1=O,,,25,20,,,1670,2600,855,28,42000,306000,,12,39000,0,23000,,4400,27000,Activity (c.p.m. 50ul-1) [18]: 5500; Activity (c.p.m. 50ul-1) [19]: 852
CCCCCCCCCCCCCCCCOP(=O)(OCCO[C@H]1O[C@H](CO)[C@@H](O)[C@H](O)[C@@H]1O)OCC1OC(n2cc(C)c(=O)[nH]c2=O)CC1N=[N+]=[N-] (some centres not stated),6000,0,20,,0,48000,,2400,,25,,401000,343000,4,44000,0,,131000,60200,52000,
Cc1cn([C@H]2C[C@H](N=[N+]=[N-])[C@@H](COP(=O)(O)OC[C@H]3OC(O)[C@H](O)[C@@H](O)[C@@H]3O)O2)c(=O)[nH]c1=O (some centres not stated),,,30,43,,,1100,750,890,34,6000,158000,,13,28000,9,31400,,771,2200,Activity (c.p.m. 50ul-1) [18]: 1500; Activity (c.p.m. 50ul-1) [19]: 400

# Source: ChEMBL document CHEMBL1125259, “Lipophilic glycosyl phosphotriester derivatives of AZT: synthesis, NMR transmembrane transport study, and antiviral activity” (1991)
